# Experimental data as given in PubChem BioAssay AID1257 (The Scripps Research Institute Molecular Screening Center, 2008).
# The list shows a part of the results. Unmarked numbers belong to inactive results.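 How the source made its calls: active means mean inhibition of triplicate wells above the hit cutoff set in the primary screen (cut at about 17% in these data); inactive means the rest.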
# Target: Neuropeptide Y receptor type 2 (Homo sapiens) (UniProt P49146)
# Test: blockers of human NPY-Y2 signalling – HEK293-CNG cells, membrane potential fluorescence, triplicate, confirmation (AID 1257);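 further: 0% = DMSO with NPY challenge and 100% = BIIE0246 high control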
# Settings: HEK293 NPY-Y2 CNG channel, at 2.8 µM, stronger effect = higher value
# Procedure, shortened: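 Signal: fluorescence of membrane-potential-sensitive dye; assay system: Y2 HEK293-CNG cell line; also added: NPY 8 nM plus isoproterenol 1 µM, Ro 20-1724 25 µM; control set: BIIE0246 high and DMSO low controls; repeats: three replicates; read-out basis: 30-min to baseline fluorescence ratio, control-normalized; compound: 2.8 µM single dose; schedule: 60 min NPY incubation, room temperature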
# Chain of Neuropeptide Y receptor type 2 (Homo sapiens) (P49146 whole entry, looked up): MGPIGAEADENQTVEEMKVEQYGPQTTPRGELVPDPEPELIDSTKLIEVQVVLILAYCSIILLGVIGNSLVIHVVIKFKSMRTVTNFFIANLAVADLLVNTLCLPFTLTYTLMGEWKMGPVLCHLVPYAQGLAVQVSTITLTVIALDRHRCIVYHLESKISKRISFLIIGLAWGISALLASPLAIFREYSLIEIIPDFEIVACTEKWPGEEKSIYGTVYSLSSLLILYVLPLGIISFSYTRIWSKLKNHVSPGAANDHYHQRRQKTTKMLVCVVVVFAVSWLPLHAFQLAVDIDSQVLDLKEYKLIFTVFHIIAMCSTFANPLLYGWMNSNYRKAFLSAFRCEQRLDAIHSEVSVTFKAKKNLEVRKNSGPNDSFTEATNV
smiles,measurement,value
O=C(COC(=O)c1ccccc1)Nc1ccc(Cl)cc1C(=O)c1ccccc1,inhibition,15.9%
